# A selection: hits, their analogues and other compounds. The true share with any hit is near 3.4%.
# MIN6 prolif: MIN6 beta-cell proliferation induction; 0.29% of 330,000 active; MIN6 cells proliferation, ATPlite luminescence, 48 h; cells starved in 0.2% serum; 100% = growth in 10% serum; AID 2380; proliferation, % at 10 µM;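 active = compounds whose signal lies at least 3.5 SD above the mean of all wells on their plate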;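 note: 0% = DMSO-treated cells in low-serum medium and 100% = 10% serum control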
# MC4R antag cAMP: human MC4R antagonism in cAMP assay; inhibition, % at 6.5 µM; MC4R-expressing cells, MTII-stimulated cAMP, LANCE TR-FRET; 0.48% of 360,000 active; P32245;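 active = inhibition above its plate's cutoff, the mean of tested wells on that plate plus 3 SD, cut at about 29% in these data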;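 note: 0% = Melanotan II alone and 100% = Melanotan II plus saturating MCL0020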
#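 Assay system: U2OS cells stably expressing human melanocortin 4 receptor (MC4R) / Dosing: 6.5 µM / Timing: compound 30 min, challenge 1 h, detection 1 h / Measured by: Eu-cAMP/anti-cAMP TR-FRET, emission 671 nm / Replicates: singlicate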
# TMEM16A inh: inhibitors of mouse TMEM16A calcium-activated chloride channel. Q8BHY3. HEK293 TMEM16A/YFP iodide influx fluorescence, ionomycin. normalized B-score (activity score, 25-100; higher = stronger inhibition) at 10 µM. 1.2% of 310,000 active;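 active = ratio plate-corrected score three or more library SD toward inhibition, starting fluorescence score within five deviations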;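 note: score derived from kinetic fluorescence span divided by baseline fluorescence per well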
# ANO1 activ: activates or potentiates the mouse TMEM16A chloride channel. Q8BHY3. HEK293 TMEM16A/YFP-H148Q/I152L, iodide quench fluorescence; active compounds read low. B-score at 10 µM. 0.3% of 340,000 active;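 active = fluorescence-ratio B-score plate-corrected deviation score at least 3 library SD below zero, with starting fluorescence score within 5 deviations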;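 note: channel opened by trigger with iodide after compound preincubation; score built on the fluorescence ratio of max minus min over baseline; more negative score means more quench and so TMEM16A activation or potentiation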
# MC4R barr agon: human MC4R agonism via beta-arrestin; 0.98% of 360,000 active; P32245; U2OS MC4R beta-arrestin complementation, luminescence; percent of melanotan II response, DMSO zero; activation, % at 8.9 µM;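 active = activation above a per-plate cutoff, the mean activation of sample wells on that plate plus 3 SD, cut at about 8% in these data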
# HTR2A ag: activates the mouse 5-HT2A serotonin receptor; CHO-K1 mHTR2A beta-arrestin complementation, luminescence; percent of 30 µM serotonin response; activation, % at 7.6 µM; 0.66% of 360,000 active; AID 624169;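 active = activation above a run cutoff, the mean activation of all tested compounds plus 3 SD, cut at about 14% in these data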;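 note: 0% = plate median of compound wells and 100% = 30 µM serotonin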
# Target sequence (P35363 whole entry, looked up): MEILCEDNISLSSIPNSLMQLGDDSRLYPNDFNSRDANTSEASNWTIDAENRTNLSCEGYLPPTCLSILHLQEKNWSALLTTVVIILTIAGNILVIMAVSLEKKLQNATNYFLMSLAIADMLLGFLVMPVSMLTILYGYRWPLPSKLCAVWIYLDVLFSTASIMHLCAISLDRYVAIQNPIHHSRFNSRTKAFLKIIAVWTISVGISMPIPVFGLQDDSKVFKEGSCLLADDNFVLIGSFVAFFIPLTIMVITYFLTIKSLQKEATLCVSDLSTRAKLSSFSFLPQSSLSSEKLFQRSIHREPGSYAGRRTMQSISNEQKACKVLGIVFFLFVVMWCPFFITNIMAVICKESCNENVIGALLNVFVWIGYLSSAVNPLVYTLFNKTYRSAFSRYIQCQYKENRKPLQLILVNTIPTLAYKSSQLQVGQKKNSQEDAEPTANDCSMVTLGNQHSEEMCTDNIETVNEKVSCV
# The depositor's hits bear a star; i = inactive; · = no result given; ! = not active in a repeat.
SMILES,MIN6 prolif,MC4R antag cAMP,TMEM16A inh,ANO1 activ,MC4R barr agon,HTR2A ag
CN(C)c1ccc(C(=O)N/N=C/C23CC[C@@H](O)CC2(O)CC[C@@H]2[C@@H]3CCC3(C)C(C4=CC(=O)OC4)CCC23O)cc1 (stereo partly specified),-1,-7,i,i,14*,-1
CC(C)OC(=O)c1c(N)n(CC2CCCO2)c2nc3ccccc3nc12 (stereo unspecified),1,0,i,i,-2,-1
CC(=O)OC1CC[C@]2(C#N)[C@H]3CC[C@]4(C)[C@H](C5C=CC(=O)O5)CCC4(O)C3CCC2(O)C1 (stereo partly specified),2,15,i,i,14*,6
Oc1c(Br)cc(Br)cc1Oc1ccc(Br)cc1Br,·,·,100*,·,·,·
O=[N+]([O-])c1cccc(NP(=O)(Oc2ccccc2)Oc2ccccc2)c1,-4,-15,i,i,-1,2
CCCC[N+]1(C)[C@@H]2CC(OC(=O)[C@H](CO)c3ccccc3)C[C@H]1[C@@H]1O[C@@H]12 (stereo partly specified),1,1,i,-10*,0,1
COc1ccc2c3c1OC1C(=O)CC[C@@]4(O)[C@@H](C2)N(CC2CC2)CC[C@]314 (stereo partly specified),-1,10,·,i,0,-3
Cn1cccc1CNCCc1ccccc1,-1,·,i,·,·,·
CC(C)N1CCN(c2ccc(O)cc2)CC1,·,5,i,i,-3,-3
Cc1ccsc1C(=O)C1CCCN(Cc2cnc(N3CCCC3)s2)C1 (stereo unspecified),1,19,i,i,2,-7
COc1cc(/C=C(/C)[N+](=O)[O-])ccc1OCc1ccccc1Cl,-6,32*,i,i,-5,-6
CCCc1nc2ccc(Br)cc2c(=O)n1-c1ccc([N+](=O)[O-])c(C(F)(F)F)c1,0,4,100*,i,0,1
C/C1=C\[C@@H](C)C/C=C/[C@H]2[C@@H]3O[C@]3(C)[C@@H](C)[C@H]3[C@H](Cc4c[nH]c5ccccc45)NC(=O)[C@]32C(=O)/C=C/C(=O)[C@@H]1O,-6,-13,100*,-11*,-2,22*
O=C(O)c1cc[c]([Hg][Cl])cc1,-2,70*,i,i,-2,1
CN(C)CCN(C(=O)COc1ccc(Cl)cc1)c1nc2cc3c(cc2s1)OCO3,0,-7,i,i,0,1
Cc1cc(C(=O)O)c(C)n1C1CC1,2,2,i,i,4,5
CC1[C@H]2Cc3ccc(O)cc3[C@]1(C)CCN2CCc1ccccc1 (stereo partly specified),0,10,·,i,-1,-1
CCCCn1c(O)c(C(CC)=Nc2ccc(OC)cc2OC)c(=O)[nH]c1=O,-4,2,25*,i,3,-5
N[C@@H](Cc1c[nH]c2ccccc12)c1nnc(SCc2ccccc2)o1,-1,0,i,i,0,2
c1ccc(P(c2ccccn2)c2ccccn2)cc1,0,22,i,i,-2,4
Cn1c(O)c(/C=C2\C=Nc3ccccc32)c(=O)n(C)c1=O,-3,11,i,-4.8*,-1,0
OC(COCc1ccc(Cl)cc1)CN1CC=C(c2ccccc2)CC1 (stereo unspecified),-5,5,i,i,-1,19*!
CCCCOc1ccc(CCN)cc1Cl,-2,5,i,i,8.3*,7

# High-throughput results (PubChem)
